Experimental findings from PubChem BioAssay AID977615 (Broad Institute, 2014) are described below.

SMILES strings stand for the structures. Values joined by “and” are separate entries in the source; they are usually repeats but may differ in a detail not shown here. Identical values can stand only once. Active and inactive are the calls of the source.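 The calls were made as follows: active = cell killing with fitted AC50 at or below twice the top valid dose for that sample; inconclusive = flat curve losing 30 to 70% signal, or bad fit; inactive = the rest.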

The test system of the first experiment is HEK293T viability, CellTiter-Glo ATP luminescence, 72 h. The experiment is described as follows: HEK293T cell cytotoxicity, dose response, cytotoxicity control, CellTiter-Glo luminescence, dry powder, set 17 (AID 977615).
Details: not given
Summed up: (§1)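 Assay system: HEK293T cells. Buffer or medium: DMEM plus 10% FBS. Compound dosing: multi-concentration compound series. Schedule: 24 h attachment, 72 h compound exposure, 37 °C, 5% CO2. Signal: CellTiter-Glo ATP luminescence.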
Regarding `COc1ccc(-c2ccc(CN(C)C[C@@H]3Oc4cc(C#C[C@@H](C)O)ccc4S(=O)(=O)N([C@@H](C)CO)C[C@@H]3C)cc2)cc1`, the concentration at half-maximal activity (AC50) was 1580 nM.
Same read-out and setting: the figure for `C[C@@H](O)C#Cc1ccc2c(c1)O[C@@H](CN(C)Cc1ccc(-c3ccccc3)cc1)[C@@H](C)CN([C@@H](C)CO)S2(=O)=O` is 3610 nM and 2940 nM; for `C[C@@H](O)C#Cc1ccc2c(c1)O[C@@H](CN(C)Cc1ccc(-c3cccc(Cl)c3)cc1)[C@@H](C)CN([C@@H](C)CO)S2(=O)=O` it is 2080 nM; for `Cc1ccc(-c2ccc(CN(C)C[C@@H]3Oc4cc(C#C[C@@H](C)O)ccc4S(=O)(=O)N([C@@H](C)CO)C[C@@H]3C)cc2)cc1` it is 1540 nM.
Same read-out and setting: the result for `C[C@H](O)C#Cc1ccc2c(c1)O[C@@H](CN(C)Cc1ccc(-c3ccccc3)cc1)[C@H](C)CN([C@H](C)CO)S2(=O)=O` reads 26100 nM.
The same measure, in the same setting: the result for `Cc1ccccc1-c1ccc(CN(C)C[C@@H]2Oc3cc(C#C[C@@H](C)O)ccc3S(=O)(=O)N([C@@H](C)CO)C[C@@H]2C)cc1` reads 1890 nM; that for `C[C@H]1CN([C@@H](C)CO)S(=O)(=O)c2ccc(C#CC(C)(C)O)cc2O[C@H]1CN(C)Cc1ccc(-c2ccccc2)cc1`, 18000 nM.
As for `COc1ccc(-c2ccc3c(c2)O[C@@H](CN(C)Cc2ccc(-c4ccccc4)cc2)[C@@H](C)CN([C@@H](C)CO)S3(=O)=O)cc1`, the AC50 is > 52000 nM (inactive).
Still for that read-out and setting: the result for `C[C@@H](O)C#Cc1ccc2c(c1)O[C@@H](CN(C)Cc1ccc(-c3ccccc3Cl)cc1)[C@@H](C)CN([C@@H](C)CO)S2(=O)=O` reads 364 nM.
The same measure, in the same setting: the result for `COc1cccc(-c2ccc(CN(C)C[C@@H]3Oc4cc(C#C[C@@H](C)O)ccc4S(=O)(=O)N([C@@H](C)CO)C[C@@H]3C)cc2)c1` reads 884 nM; that for `C[C@H](CO)N1C[C@H](C)[C@H](CN(C)Cc2ccc(-c3ccccc3)cc2)Oc2cc(C#C[C@@H](C)O)ccc2S1(=O)=O`, 21700 nM; that for `C[C@H](O)C#Cc1ccc2c(c1)O[C@H](CN(C)Cc1ccc(-c3ccccc3)cc1)[C@@H](C)CN([C@@H](C)CO)S2(=O)=O`, 7120 nM.
As to `COc1ccccc1-c1ccc(CN(C)C[C@@H]2Oc3cc(C#C[C@@H](C)O)ccc3S(=O)(=O)N([C@@H](C)CO)C[C@@H]2C)cc1`, the AC50 was 1350 nM.
On to `C[C@@H](O)C#Cc1ccc2c(c1)O[C@@H](CN(C)Cc1ccc(-c3ccc(Cl)cc3)cc1)[C@@H](C)CN([C@@H](C)CO)S2(=O)=O`, for which the AC50 was 1260 nM.
Still for that read-out and setting: the result for `C[C@H](O)C#Cc1ccc2c(c1)O[C@@H](CN(C)Cc1ccc(-c3ccccc3)cc1)[C@@H](C)CN([C@@H](C)CO)S2(=O)=O` reads 22000 nM; that for `C[C@@H](O)C#Cc1ccc2c(c1)O[C@H](CN(C)Cc1ccc(-c3ccccc3)cc1)[C@@H](C)CN([C@@H](C)CO)S2(=O)=O`, 25900 nM.
On to `Cc1cccc(-c2ccc(CN(C)C[C@@H]3Oc4cc(C#C[C@@H](C)O)ccc4S(=O)(=O)N([C@@H](C)CO)C[C@@H]3C)cc2)c1`, for which the concentration at half-maximal activity (AC50) was 1530 nM.

System in a further experiment: not listed separately
The experiment is described as above. To be noted: HEK293T viability, CellTiter-Glo ATP luminescence, 72 h; at 26 µM (top of the series). Summed up: as §1
As for `C[C@@H](O)C#Cc1ccc2c(c1)O[C@@H](CN(C)S(=O)(=O)c1ccc(-c3ccccc3)cc1)[C@@H](C)CN([C@@H](C)CO)S2(=O)=O`, the activity change, negative = cytotoxic is -12.1% (inactive).
On the same count and under the same terms, the figure for `C[C@@H]1CN([C@H](C)CO)S(=O)(=O)c2ccc(C#C[C@@H](C)O)cc2O[C@@H]1CN(C)Cc1ccc(-c2ccccc2)cc1` is 2.1% (inactive); for `CO[C@H]1CN(C)C(=O)c2ccc(NC(=O)c3ccc(F)cc3)cc2OC[C@H](C)N(C(=O)c2ccc(F)cc2)C[C@@H]1C` it is 1.97% (inactive).
The same measure, in the same setting: the figure for `C[C@H](O)C#Cc1ccc2c(c1)O[C@H](CN(C)Cc1ccc(-c3ccccc3)cc1)[C@H](C)CN([C@@H](C)CO)S2(=O)=O` is -11.3% (inactive); for `CNC[C@@H]1Oc2cc(Br)ccc2S(=O)(=O)N([C@@H](C)CO)C[C@@H]1C` it is -16.1% (inactive).
Same read-out and setting: the figure for `C[C@H]1CN([C@@H](C)CO)S(=O)(=O)c2ccc(Br)cc2O[C@H]1CN(C)Cc1ccc(-c2ccccc2)cc1` is -0.919% (inactive); for `C[C@@H]1CN([C@H](C)CO)S(=O)(=O)c2ccc(C#C[C@@H](C)O)cc2O[C@H]1CN(C)Cc1ccc(-c2ccccc2)cc1` it is -10.1% (inactive).
Take `C[C@@H](O)C#Cc1ccc2c(c1)O[C@@H](CN(C)Cc1ccncc1)[C@@H](C)CN([C@@H](C)CO)S2(=O)=O`: the activity change, negative = cytotoxic was -12% (inactive).
Same read-out and setting: the figure for `C[C@@H](O)C#Cc1ccc2c(c1)O[C@@H](CN(C)Cc1cccnc1)[C@@H](C)CN([C@@H](C)CO)S2(=O)=O` is 2.11% (inactive); for `C[C@@H]1CN([C@@H](C)CO)S(=O)(=O)c2ccc(C#C[C@@H](C)O)cc2O[C@@H]1CN(C)Cc1ccc(-c2ccccc2)cc1` it is -8.45% (inactive).
